From ChEMBL document CHEMBL1149327, “Punaglandins, chlorinated prostaglandins, function as potent Michael receptors to inhibit ubiquitin isopeptidase activity” (J Med Chem, 2004) come the findings set out here.

Format in all cases: functional, cell-based
The subject of assay [1] is HCT cell line. Nature of the assay: Cytotoxicity against wild type p53 gene in human colon tumor 116 (HCT 116) cell lines was determined. An outline of the steps:
(§1)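 HCT 116 wild-type and isogenic p53- or p21-disrupted lines (McCoy's 5A, 10% FBS) seeded at 3.0 × 10^3/well, adhered 24 h, then treated at varying concentrations for 48 h, eight replicates, DMSO controls. Viability by MTS, absorbance 490 nm after 2–3 h, expressed as % of same-plate DMSO control; EC50 fitted from log concentration–response curve; done twice.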

In assay [2] the test system is RKO. Briefly: Cytotoxicity against human RKO cell line. The method, boiled down:
(§2)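 RKO and RKO-E6 cells (DMEM, 10% FBS, 37 °C, 5% CO2) seeded at 5.0 × 10^3/well, adhered 24 h, then exposed to varying concentrations for 48 h, eight replicates, DMSO controls. MTS conversion read at 490 nm after 2–3 h; growth as % of same-plate DMSO control; EC50 from concentration–response curve. Assay run twice.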

For assay [3], the system named is RKO. Briefly: Cytotoxicity against human RKO-E6 cell line. The settings on record: RKOE6. An outline of the steps: as §2
The subject of assay [4] is HCT cell line. Nature of the assay: Cytotoxicity against wild type p21 gene in human colon tumor 116 (HCT 116) cell lines was determined. An outline of the steps: as §1
For assay [5], the system named is HCT cell line. Briefly: Cytotoxicity against wild type p53-l- gene in human colon tumor 116 (HCT 116) cell lines was determined. The method, boiled down: as §1
Assay [6] deals with HCT cell line. Nature of the assay: Cytotoxicity against wild type p21-l- gene in human colon tumor 116 (HCT 116) cell lines was determined. The method, boiled down: as §1

As a reminder, the EC50 is the concentration at which the effect is half-maximal. The low end stands for higher potency in that assay, the high end for lower potency in that assay.

`CCCCC/C=C\C[C@@]1(O)C=C(Cl)C(=O)/C1=C/[C@H](OC(C)=O)[C@H](CCCC(=O)OC)OC(C)=O` [PUNAGLANDIN 4]: the EC50 in the assay with HCT cell line [1] was determined as 0.33 µM; with RKO [2], 0.31 µM; with RKO [3], 0.37 µM; in the assay on HCT cell line [4] it was 0.34 µM; with HCT cell line [5], 0.35 µM; in the assay with HCT cell line [6], 0.28 µM.

On to `CCCCC/C=C\C[C@@]1(O)C=C(Cl)C(=O)[C@@H]1[C@@H](OC(C)=O)[C@H](OC(C)=O)[C@H](CCCC(=O)OC)OC(C)=O`, for which the EC50 in the assay with HCT cell line [1] worked out at 0.04 µM; with HCT cell line [4], 0.047 µM; with HCT cell line [5], 0.04 µM; with HCT cell line [6], 0.04 µM.

Consider `CCCCC/C=C\C[C@@]1(O)C=C(Cl)C(=O)[C@@H]1C[C@H](OC(C)=O)[C@H](CCCC(=O)OC)OC(C)=O`, for which the EC50 was determined as 0.34 µM in the assay on HCT cell line [1]; 0.44 µM with RKO [2]; 0.47 µM in the assay on RKO [3]; 0.33 µM in the assay on HCT cell line [4]; 0.36 µM in the assay with HCT cell line [5]; 0.32 µM in the assay on HCT cell line [6].

Consider `CC/C=C/C/C=C\C[C@@]1(O)C=C(Cl)C(=O)/C1=C/[C@H](OC(C)=O)[C@H](CCCC(=O)OC)OC(C)=O`, for which the EC50 was determined as 0.32 µM with HCT cell line [1], 0.29 µM in the assay with HCT cell line [4], 0.37 µM in the assay on HCT cell line [5] and 0.3 µM with HCT cell line [6].
